Source: ChEMBL document CHEMBL4257469, “Deciphering the role of hydrophobic and hydrophilic bile acids in angiogenesis using in vitro and in vivo model systems” (Medchemcomm, 2017)
The source made the active and inactive calls.

Key:
Danio rerio [1] = species: Danio rerio; assay: Antiangiogenic activity in Tg(fli:eGFP) zebrafish embryo assessed as effect on phynotypic changes after 72 hrs post fertilization by fluorescence microscopic analysis; assay type: functional, organism-based
In short: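 Tg(fli1:eGFP) zebrafish embryos were selected at 48 hpf, 20–25 per well, and exposed to bile acids at 6.25, 12.5 and 25 μM in embryo water from DMSO stocks. Vehicle was 0.1% DMSO. At 72 hpf the solutions were replaced with fresh embryo water. Embryos were anesthetized with tricaine and imaged by stereo and fluorescence microscopy for sub-intestinal vessel sprouting and branching. Two experiments, 50 embryos per group.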

Danio rerio [2] = species: Danio rerio; assay: Toxicity in zebrafish embryo assessed as reduction in embryo survival up to 50 uM; assay type: organism-based; conditions: in vivo
HUVEC [3] = assay: Cytotoxicity against HUVEC assessed as reduction in cell death up to 12.5 uM after 24 hrs by MTT assay; assay type: cell-based; conditions: human
In short: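 HUVECs (passages 2–5, complete EBM-2) seeded at 5 × 10³ cells/well and left 24 h to adhere. Serum-starved 4 h, then exposed to bile acids (serial dilutions, 100 to 6.25 μM) in complete medium for 24 h. MTT added for 4 h at 37 °C, formazan dissolved in DMSO, absorbance read at 550 nm. Run in triplicate; three independent experiments.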

HUVEC [4] = assay: Induction of angiogenesis in HUVEC assessed as increase in tube formation at 12.5 uM after overnight incubation by inverted microscopic analysis; assay type: functional, cell-based; conditions: Homo sapiens
In short: (§1)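 Wells coated with Matigel:plain EBM-2 (1:1). HUVECs added at 2 × 10⁵ cells/well with bile acid (12.5 or 25 μM) or vehicle and left overnight. Bright-field images at 10× from five fields per well; nodes and tube lengths counted. Triplicate, three independent experiments; one-way ANOVA with Dunnett's test.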

HUVEC [5] = assay: Induction of angiogenesis in HUVEC assessed as increase in number of nodes at 12.5 uM after overnight incubation by inverted microscopic analysis relative to control; assay type: functional, Homo sapiens; in short: as §1
HUVEC [6] = assay: Antiangiogenic activity in HUVEC assessed as inhibition of endothelial tube formation at 25 uM after overnight incubation by inverted microscopic analysis; assay type: functional, cell-based; conditions: Homo sapiens
In short: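 HUVECs at passages 2–5 were seeded at 2 × 10^5 cells per well on a gelled basement membrane matrix, made as Matrigel mixed 1:1 with plain EBM-2. Bile acids were added at 12.5 and 25 μM, with DMSO as vehicle control, and cells were treated overnight. Bright-field images were taken at 10× from five fields per well. Nodes and tube lengths were quantified. Runs were in triplicate; statistics by one-way ANOVA (Dunnett).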

Danio rerio [7] = species: Danio rerio; assay: Pro-angiogenic activity in Tg(fli:eGFP) zebrafish embryo assessed as increase in sprouting of sub-intestinal veins at 12.5 uM after 72 hrs post fertilization by fluorescence microscopic analysis; assay type: functional, organism-based
In short: (§2)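 Tg(fli1:eGFP) embryos selected at 48 hpf, 20–25 per well, raised at 28.5 °C. Bile acids (DMSO stock, diluted in embryo water) given at 6.25, 12.5 or 25 μM; 0.1% DMSO as vehicle control. Solutions replaced with fresh water at 72 hpf, embryos anaesthetised with tricaine and sub-intestinal vessels imaged by fluorescence. Scored as percentage of embryos; two experiments, 50 embryos/group.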

Danio rerio [8] = species: Danio rerio; assay: Pro-angiogenic activity in Tg(fli:eGFP) zebrafish embryo assessed as increase in branching of sub-intestinal veins at 12.5 uM after 72 hrs post fertilization by fluorescence microscopic analysis; assay type: functional, organism-based; in short: as §2
Danio rerio [9] = species: Danio rerio; assay: Pro-angiogenic activity in Tg(fli:eGFP) zebrafish embryo assessed as increase in sprouting and branching of sub-intestinal vessels (after 72 hrs post fertilization by fluorescence microscopic analysis; assay type: functional, organism-based; in short: as §2
Danio rerio [10] = species: Danio rerio; assay: Pro-angiogenic activity in Tg(fli:eGFP) zebrafish embryo assessed as arcades formation at 12.5 uM after 72 hrs post fertilization by fluorescence microscopic analysis; assay type: functional, organism-based; in short: as §2
Danio rerio [11] = species: Danio rerio; assay: Pro-angiogenic activity in Tg(fli:eGFP) zebrafish embryo assessed as sub-intestinal vein baskets extending towards ventral side at 12.5 uM after 72 hrs post fertilization by fluorescence microscopic analysis; assay type: functional, organism-based; in short: as §2
HUVEC [12] = assay: Increase in VEGFR1 m-RNA expression in HUVEC at 12.5 uM after 12 to 24 hrs by RT-qPCR analysis; assay type: functional, cell-based; conditions: Homo sapiens
In short: (§3)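 HUVECs treated with 12.5 μM bile acid or DMSO for 12 and 24 h. Total RNA extracted and 1 μg reverse-transcribed. SYBR-green qPCR for VEGFR1/VEGFR2: 95 °C 10 min, then 40 cycles of 95 °C 5 s / 60 °C 30 s. ΔΔCT normalised to GAPDH and expressed as fold change over control; repeated twice.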

HUVEC [13] = assay: Increase in VEGFR2 m-RNA expression in HUVEC at 12.5 uM after 12 to 24 hrs by RT-qPCR analysis; assay type: functional, cell-based; conditions: Homo sapiens; in short: as §3
HUVEC [14] = assay: Increase in MMP9 level in HUVEC at 12.5 uM after 24 hrs by ELISA; assay type: functional, cell-based; conditions: Homo sapiens
In short: (§4)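 HUVECs in 6-well plates treated with 12.5 μM bile acid or DMSO vehicle. Medium supernatant collected 12 and 24 h after treatment. MMP9 measured by ELISA with HRP read-out at 405 nm, concentration interpolated from an MMP9 standard curve. Experiments done in duplicate.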

HUVEC [15] = assay: Decrease in MMP9 level in HUVEC at 12.5 uM after 24 hrs by ELISA; assay type: functional, cell-based; conditions: Homo sapiens; in short: as §4
HUVEC [16] = assay: Pro-angiogenic activity in HUVEC assessed as stress fiber formation at 12.5 uM after overnight incubation by FITC-conjugated phalloidin staining based confocal microscopic analysis; assay type: functional, cell-based; conditions: Homo sapiens
In short: (§5)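 HUVECs grown to 70% confluency on coverslips and treated with bile acids overnight. Fixed in 4% paraformaldehyde for 5 min and blocked with 1% BSA/0.1% Triton X-100 for 2 h. Stained with anti-VE-cadherin (1:200, 4 °C overnight) plus Alexa-488 secondary, FITC-phalloidin (1:100) for F-actin, and DAPI. Confocal imaging; repeated twice.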

HUVEC [17] = assay: Pro-angiogenic activity in HUVEC assessed as decrease in VE-cadherin expression at 12.5 uM after overnight incubation by FITC-conjugated phalloidin staining based confocal microscopic analysis; assay type: functional, cell-based; conditions: Homo sapiens; in short: as §5
HUVEC [18] = assay: Pro-angiogenic activity in HUVEC assessed as decrease in cell-to-cell contact at 12.5 uM after overnight incubation by FITC-conjugated phalloidin staining based confocal microscopic analysis; assay type: functional; conditions: Homo sapiens; in short: as §5
HUVEC [19] = assay: Cytotoxicity against HUVEC assessed as reduction in cell viability at 6.25 to 100 uM after 24 hrs by MTT assay; assay type: cell-based; conditions: human
In short: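 HUVECs at passages 2–5 were seeded at 5 × 10^3 cells per well in complete EBM-2 and allowed to adhere for 24 h. They were serum-starved 4 h, then given serially diluted bile acids (100 to 6.25 μM) in complete medium for 24 h. MTT was added for 4 h at 37 °C. Formazan was dissolved in DMSO and absorbance read at 550 nm. Three independent experiments.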

HUVEC [20] = assay: Induction of angiogenesis in HUVEC assessed as increase in tube length at 12.5 uM after overnight incubation by inverted microscopic analysis; assay type: functional, cell-based; conditions: Homo sapiens; in short: as §1
HUVEC [21] = assay: Increase in wound healing in HUVEC at 12.5 uM after 18 to 24 hrs by phase contrast microscopic analysis; assay type: functional, cell-based; conditions: Homo sapiens
In short: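 HUVECs grown to a confluent monolayer in 12-well plates and serum-deprived overnight. Scratched with a p200 tip, washed with DPBS, then given complete EBM-2 with 12.5 μM bile acid or DMSO vehicle. Imaged from a marked reference point at 0 h and after 18–24 h (phase contrast, 10×); percentage of migrated cells versus control. Triplicate; Dunnett's test.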

Danio rerio [22] = species: Danio rerio; assay: Pro-angiogenic activity in Tg(fli:eGFP) zebrafish embryo at 6.25 uM after 72 hrs post fertilization by fluorescence microscopic analysis; assay type: functional, organism-based; in short: as §2

Measured: Activity

O=c1cc(N2CCOCC2)oc2c(-c3ccccc3)cccc12
active: Danio rerio [1]

C[C@H](CCC(=O)O)[C@H]1CC[C@H]2[C@@H]3[C@H](O)C[C@@H]4C[C@H](O)CC[C@]4(C)[C@H]3CC[C@]12C [CHENODIOL]
inactive: HUVEC [6]
active: HUVEC [4] | Danio rerio [7] | Danio rerio [8] | Danio rerio [9] Dose-dependent effect | Danio rerio [10] | Danio rerio [11] | HUVEC [12] | HUVEC [13] | HUVEC [14] | HUVEC [15] | HUVEC [16] | HUVEC [17] | HUVEC [18] | HUVEC [20] | HUVEC [21] | Danio rerio [22]
Non-Toxic: Danio rerio [2] | HUVEC [3] | HUVEC [19]
150%: HUVEC [5]
